Compound activity as filed in PubChem.
M18AAP inhibitor – PfM18AAP enzyme inhibition; 290,000 tested, 1.2% active; inhibition, % at 7.35 µM; recombinant PfM18AAP, H-Glu-NHMec fluorogenic cleavage;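 active means inhibition above the campaign mean inhibition over all tested compounds plus 3 SD, cut at about 28% in these data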
m5-HT2A agonist – agonists of mouse serotonin 5-HT2A receptor (HTR2A); P35363; CHO-K1 mHTR2A beta-arrestin complementation, luminescence; percent of 30 µM serotonin response; activation, % at 7.6 µM; 360,000 tested, 0.66% active;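 active means activation above a run cutoff, the mean activation of all tested compounds plus 3 SD, cut at about 14% in these data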
Target sequence (P35363 whole entry, looked up): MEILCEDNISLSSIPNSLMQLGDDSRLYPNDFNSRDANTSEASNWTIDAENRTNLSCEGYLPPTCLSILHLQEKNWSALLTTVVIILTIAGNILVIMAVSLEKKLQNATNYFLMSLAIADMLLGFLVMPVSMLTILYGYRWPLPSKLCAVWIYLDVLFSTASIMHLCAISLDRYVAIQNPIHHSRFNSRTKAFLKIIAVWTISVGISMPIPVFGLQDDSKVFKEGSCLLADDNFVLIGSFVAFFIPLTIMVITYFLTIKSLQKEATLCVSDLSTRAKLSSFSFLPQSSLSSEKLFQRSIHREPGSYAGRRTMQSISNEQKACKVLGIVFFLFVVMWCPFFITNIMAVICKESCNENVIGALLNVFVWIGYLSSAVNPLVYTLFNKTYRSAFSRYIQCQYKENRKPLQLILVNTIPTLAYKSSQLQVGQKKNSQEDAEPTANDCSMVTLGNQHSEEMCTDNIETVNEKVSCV
CendR NRP1 mod – alters CendR peptide binding to human NRP-1. inhibition, % at 25 µM. 360,000 tested, 0.85% active. FAM-RPARPAR peptide binding to NRP-1, fluorescence polarization;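 active means inhibition or corrected inhibition above about 18%, plus a signal ratio from 0.5 to 1.5, limit read from the data, passing the limit was not always enough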
Arr AP2 block – inhibitors of human beta-arrestin and AP2 interaction; FITC-arrestin peptide / GST-AP2 beads, flow cytometry; AP2 beta2 appendage carries R879A mutation; inhibition, % at 10 µM; AID 504490; 340,000 tested, 0.31% active;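 active means inhibition above a set limit, near 3 SD of compounds lacking own fluorescence, cut at about 54% in these data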
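Material – AP2 appendage R879A on GSH beads · Buffer or medium – PBS with 0.05% Tween 20 and 0.1% BSA · Probe or stimulus – fluorescein-tagged arrestin peptide at 50 nM final · Incubation – compound with beads 12 min RT, then probe 1 h RT · Detection – high-throughput flow cytometry of beads, ex 488, em 535 nm · Evaluation – percent response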
sPLA2-III inh – Inhibits HGIII-sPLA2 liposome hydrolysis, primary screen. QFRET BODIPY PC-A2 liposome hydrolysis, fluorescence. inhibition, % at 12.2 µM. 370,000 tested, 0.56% active. AID 743126;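 active means inhibition above mean plus 3 SD of compounds lying within the high and low control bounds, cut at about 19% in these data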
Lipid droplet – hepatic lipid droplet formation modulation; AML12 mouse hepatocytes, oleate lipid droplets, BODIPY imaging; inhibition, % at 6.5 µM; 240,000 tested, 0.4% active;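 active means lipid droplet intensity inhibited by at least 50%, with more than 500 cells counted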
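material = mouse AML12 hepatocyte cell line, fixed after treatment | also added = 100 µM oleic acid challenge | doses = compound at 6.5 µM only | schedule = overnight exposure | technique = Image-based BODIPY and DAPI two-channel analysis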
Hits are given with their value; 0 = inactive; - = no result given. Compounds with a hit are over-represented: about 3.3% of the library has one in this group of screens.

SMILES | M18AAP inhibitor | m5-HT2A agonist | CendR NRP1 mod | Arr AP2 block | sPLA2-III inh | Lipid droplet
COc1ccccc1NC(=O)C(C)OC(=O)CSCC(=O)Nc1cc(C)on1 (stereo not drawn) | - | 0 | 0 | 0 | 0 | -
COc1ccc2cc(C(=O)/C=C/c3cc(OC)c(O)c(OC)c3)ccc2c1 | 29 | 0 | 0 | 0 | 0 | 0
CCN(CC)Cc1cc(Nc2c3ccccc3nc3c4ccccc4n(C)c23)cc(CN(CC)CC)c1O | - | 0 | 0 | 0 | 21 | -
N#C/C(=C\c1ccc2c(c1)OCO2)C(N)=S | 31.5 | 0 | 0 | 0 | 0 | 0
CC(C)(C)OC(=O)N1CCC(NC(=O)c2[nH]cnc2C(=O)Nc2cccc(Cl)c2)CC1 | - | 0 | 32.9 | 0 | 0 | -
C[C@@H](NC(=O)c1nc[nH]c1C(=O)NC1CCN(C(=O)OC(C)(C)C)CC1)c1ccccc1 | - | 0 | 22.4 | 0 | 0 | -
Cc1c(C#N)c(N)nc(Cl)c1C#N | 0 | 0 | 0 | 0 | 0 | 0
COc1ccccc1NC(=O)c1ccccc1Oc1ccccc1 | 0 | 0 | 26 | 0 | 0 | -
CC(C)(C)OC(=O)[C@H](CCCCN)NC(=O)c1[nH]cnc1C(=O)N[C@@H](Cc1ccccc1)C(=O)OCc1ccccc1 | - | 0 | 28 | 0 | - | -
CCOC(=O)[C@]12CCCCC/C=C\1N(Cc1ccc(OC)cc1)C(=O)[C@H]2CC(=O)NCC1CCCCC1 | - | - | - | - | 0 | -
C=C[C@]12CC[C@H](OC(C)=O)CC1=CCC1C2CC[C@@]2(C)C1CCC21OCCO1 (stereo partly drawn) | - | 0 | 22 | 0 | 0 | -
COc1cc(C=Nn2c(-c3ccccc3F)n[nH]c2=S)ccc1OCc1ccccc1 | - | - | - | - | 0 | -
COc1ccc(C(C(=O)NC(C)(C)C)N(C(=O)CCC(=O)Nc2cc(C)on2)c2c(C)cccc2C)cc1 (stereo not drawn) | 0 | 0 | 31 | 0 | 0 | 0
CN(C(=O)c1cccc(NC(=O)Cc2ccc(NC(=O)C3CCCN(C(=O)CCc4ccccc4)C3)cc2)c1)C1CCC1 (stereo not drawn) | - | 0 | 0 | 0 | 0 | -
O=S(=O)(c1ccc2c(c1)OCCO2)N1CCN(S(=O)(=O)c2ccco2)CC1 | - | 0 | 0 | 0 | 0 | -
C(=N\Nc1nc(-c2ccccc2)cs1)/c1ccncc1 | 0 | 0 | 0 | 0 | 0 | 0
Cc1ccccc1S(=O)(=O)Nc1nc2ccccc2nc1NCCO | 0 | 0 | 31 | 0 | 0 | 0
Cc1ccc(C(=O)O)cc1NC(=O)Nc1cccc2ccccc12 | 0 | 0 | 22 | 0 | 0 | 0
O=C1NC[C@H](CCCCN2C[C@H](Cc3ccc(O)cc3)N(CCc3ccccc3)C(=O)C2=O)N(CC2CCCCC2)C1=O | - | 0 | 0 | - | 0 | -
O=C(O)C1C(C(=O)Nc2ccc(Cl)cc2)C2C=CC1C21CC1 (stereo not drawn) | 0 | 0 | 28 | 0 | 0 | 0
CCCC(=O)NC(c1ccc(Cl)cc1Cl)c1ccc2cccnc2c1O (stereo not drawn) | 0 | 0 | 0 | 0 | 26 | 0
O=C1CSC(=S)N1/N=C/c1cc(Br)ccc1O | 35 | - | - | - | - | 0
Nc1nc(=S)c2ncn(C3CCCC3)c2[nH]1 | 36 | 0 | 0 | 0 | 0 | 0
CCCCCCn1cc(CN2CC(N(C)C)CS2(=O)=O)nn1 (stereo not drawn) | - | 0 | 0 | - | 0 | -
O=C(Nc1ccccc1Br)C1CC(=O)N(c2ccc3c4c(cccc24)CC3)C1 (stereo not drawn) | 0 | 0 | 38 | 0 | 0 | 0
SMILES | M18AAP inhibitor | m5-HT2A agonist | CendR NRP1 mod | Arr AP2 block | sPLA2-III inh | Lipid droplet
CCOC(=O)N1CCN(C(=O)C[C@@H]2C[C@@]3(C(=O)OC)CC(C)(C)CC=C3N(Cc3ccccc3)C2=O)CC1 | - | 0 | 0 | - | 0 | -
O=C1CCC(c2ccc3ccccc3c2)O1 (stereo not drawn) | - | 0 | 0 | 0 | 0 | -
N#C/C(=C\c1ccc(OC(=O)c2ccc(Cl)s2)cc1)c1nc2ccccc2[nH]1 | 0 | 0 | 39 | 0 | 0 | 0
Cc1ccccc1N1C(=O)CC(Nc2ccc3c(c2)OCO3)C1=O (stereo not drawn) | 30.2 | 0 | 0 | 0 | 0 | 0
COc1ccc(CNC(=O)Cn2ccc(N)nc2=O)cc1 | - | 0 | 32.3 | 0 | 0 | -
O=C(Cc1c(F)cccc1Cl)NCCCn1ccnc1 | 28 | 0 | 0 | 0 | 0 | -
CCc1cc(C(=O)OC)c(NC(=O)c2ccoc2C)s1 | 0 | 0 | 39.3 | 0 | 0 | 0
CC(NC(=O)[C@H](C)NC(=O)N1CCn2c1nc1ccccc12)c1ccccc1 (stereo partly drawn) | 0 | 0 | 23.9 | 0 | 0 | 0
O=c1c(OC2OC(CO)C(O)C(O)C2OC2OC(CO)C(O)C(O)C2OC2OC(CO)C(O)C(O)C2O)c(-c2ccc(O)c(O)c2)oc2cc(O)cc(O)c12 (stereo not drawn) | - | 0 | 0 | 0 | 0 | 0
Cc1cccc2cc(C#N)c(SCc3nnc(-c4ccccc4[N+](=O)[O-])o3)nc12 | 0 | 0 | 32 | 0 | 0 | 0
CCOC(=O)c1c(C)[nH]c(C)c1C(=O)COC(=O)c1cc2ccccc2cc1O | 53 | 0 | 0 | 0 | 0 | 0
COC(=O)[C@]12C[C@H](CC(=O)N3CCCCC3)C(=O)N(CCC3=CCCCC3)C1=C[C@H](C1CCCC1)O[C@@H]2C | - | - | - | - | 0 | -
Cc1cc(C)cc(NC(=O)Cn2cc3c(n2)CCCCC3)c1 | 0 | - | - | - | - | -
CC(C)c1ccc(NC(=O)/C(C#N)=C/c2ccncc2)cc1 | 0 | 0 | 0 | 0 | 0 | 0
COc1ccc(N(CC(=O)N2CCc3ccccc3C2)S(C)(=O)=O)cc1OC | 0 | 0 | 0 | 0 | 0 | 0
Cc1cccc(C(=O)NCCC(=O)Nc2ccc(F)c([N+](=O)[O-])c2)c1 | 0 | 0 | 0 | 0 | 0 | 0
CC(C)OP(=O)(c1ccc(N(C)C)cc1)C(Nc1ccccc1)c1ccccc1 (stereo not drawn) | 0 | 0 | 30.8 | 0 | 0 | 0
CC(C)(C)c1ccc(-c2nnc(SCc3ccccc3)n2Cc2ccco2)cc1 | - | - | - | - | 0 | -
Cc1cc(N2CCCC2)ccc1NC(=O)CN1C(=O)NC(C)(c2ccccc2)C1=O (stereo not drawn) | 29.9 | 0 | 0 | 0 | 0 | 0
